Measurements taken from publication PMC6396188 (ACS Central Science, 2019).
Where no end group is shown, it is not given here. ROX = carboxy-X-rhodamine

How the values were obtained:
[1] = test system: IL-2; assay: Sandwich assay for IL-2; format: binding, human; conditions: for detection of IL-2 in sandwich assay: capture bead-4 plus detection ROX-5, 50 nM IL-2, deionized water; for bead fluorescence in sandwich assay before protein addition: capture bead-4 plus detection ROX-5, deionized water, no IL-2
[2] = biological target: T1, GFP (Aequorea victoria, UniProt P42212, F64L/H231L/S65T); assay: On-bead binding assay by fluorescence microscopy; conditions: on PEGA beads, 50 nM GFP
How it was run: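 Recombinant N-terminally His-tagged GFP expressed in E. coli BL21(DE3), purified by Ni-NTA then size exclusion in PBS pH 7.4. Concentration from A490 (ε 55 000 M–1 cm–1). PEGA beads bearing the test compound placed in microplate wells with 50 nM GFP. N-acetylated beads served as negative control. Bead fluorescence imaged by microscopy (ex 482/18 nm, em 520/28 nm).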

[3] = biological target: T1, GFP; assay: Binding of GFP from E. coli cell lysate to β-body beads; conditions: beads with lysed E. coli cells expressing GFP
How it was run: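 PEGA beads carrying the test compound incubated with lysed E. coli cells expressing GFP. Bead-bound GFP imaged by wide-field fluorescence microscopy (ex 482/18 nm, em 520/28 nm). For capture, beads washed with water, bound GFP eluted with PBS, and the eluate analysed by SDS-PAGE alongside the whole-cell lysate.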

[4] = biological target: T1, GFP; assay: Affinity purification of GFP from cell lysate on PEGA-β-body column, SDS-PAGE; conditions: packed PEGA column, washed with water, eluted with PBS
How it was run: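 GFP from Aequorea victoria, with an N-terminal His-tag, was expressed in E. coli BL21(DE3) from a pET plasmid. Culture was in LB with 100 μg/mL ampicillin at 37 °C to mid-exponential phase, then induced with 1 mM IPTG for 18 h at 20 °C. Cells were lysed in 50 mM Tris, 0.5 M NaCl, pH 8.0 with lysozyme and sonication, then clarified. SDS-PAGE gels were Coomassie-stained.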

[5] = biological target: T1, GFP; assay: On-bead microplate equilibrium binding assay, GFP
How it was run: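 Three equal-sized PEGA beads bearing the test compound per well, in triplicate. Purified His-tagged GFP in Milli-Q water, two-fold serial dilutions from 20 μM. Incubated overnight at room temperature to equilibrium. Per-bead fluorescence quantified by microscopy (1 ms exposure, GFP filter set). Kd from a one-site specific binding nonlinear regression fit; points average 3–6 measurements.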

[6] = biological target: T2, IL-1β (Homo sapiens, UniProt P01584); assay: Sandwich assay for IL-1β; format: binding; conditions: capture 10 with detection ROX-2, 50 nM IL-1β, deionized water
[7] = Unspecific interaction between capture and detection β-body; format: binding
How it was run: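 Capture β-body was covalently linked to PEGA1900 beads and mixed in solution with purified ROX-labelled detection β-body, with no target protein added. For the IL-1β pair, incubation was in deionised water in glass vials for 3 h. Beads were then imaged by wide-field fluorescence microscopy for ROX at 560/14 nm excitation and 605/52 nm emission.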

[8] = test system: IL-6; assay: Sandwich assay for IL-6; format: binding, human; conditions: capture 6 / ROX-labeled 7, with 0.05–0.1 M urea, 20 nM IL-6
[9] = biological target: T2, IL-1β; assay: On-bead microplate equilibrium binding assay, IL-1β
How it was run: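 Human IL-1β, N-terminal His-tag, expressed in E. coli BL21(DE3), purified by Ni-NTA and size exclusion. Labelled with 3 equiv ROX-NHS for 1 h at room temperature, free dye removed on G-25. Three compound-bearing PEGA beads per well, in triplicate. Two-fold dilutions from 10 μM in 5 mM phosphate buffer, overnight incubation. ROX fluorescence imaged at 2 ms exposure. Kd from one-site nonlinear fit.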

[10] = biological target: T2, IL-1β; assay: On-bead binding assay by fluorescence microscopy; conditions: on PEGA beads, 50 nM ROX-IL-1β
How it was run: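 Human IL-1β came from a codon-optimised gene with an N-terminal His-tag, expressed in E. coli BL21(DE3) and purified by Ni-NTA then size exclusion in PBS. It was labelled with 3 equiv ROX-NHS for 1 h at room temperature, excess dye removed on G-25 gel filtration, and quantified by 660 nm protein assay. Acetylated beads without β-body served as negative control. ROX read at 560/14 nm excitation and 605/52 nm emission.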

[11] = test system: IL-1α; assay: On-bead binding specificity test; parameters: species or system human; conditions: 50 nM ROX-IL-1α, PEGA beads, Figure 4B
[12] = biological target: human recombinant IL-2 (ProSpec) (human, UniProt P60568 21-153); assay: on-bead fluorescence microscopy
human recombinant IL-2 (ProSpec), sequence (P60568 21-153): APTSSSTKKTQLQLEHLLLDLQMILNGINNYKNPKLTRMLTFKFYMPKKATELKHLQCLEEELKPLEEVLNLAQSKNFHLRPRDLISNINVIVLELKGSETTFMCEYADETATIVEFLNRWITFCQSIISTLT

ROX-TRTLTYTEPGITQTKTEAG [ROX-5]
detection of IL-2 in sandwich assay [1]: fluorescent beads were then observed exclusively after addition of 50 nM of IL-2 | bead fluorescence in sandwich assay before protein addition [1]: no observation of fluorescence on the beads

NTVTNTMTRPGVTETVTQTDG [β-body 4]
detection of IL-2 in sandwich assay [1]: fluorescent beads were then observed exclusively after addition of 50 nM of IL-2 | bead fluorescence in sandwich assay before protein addition [1]: no observation of fluorescence on the beads

TETKTVTITRPKMTWTFTHTVTG [β-body 1]
binding of GFP to β-body beads [2]: binding was observed | binding of GFP from cell lysate [3]: binding was observed | transfer of fluorescence from lysate to beads [3]: quantitatively transferred from the lysate to the beads | purification of GFP from cell lysate [4]: a significant up-concentration of GFP was achieved with removal of the majority of other proteins in the cell lysate | Kd [5]: 184 ± 28.6 nM

ROX-ETDTYTETYPGYTSTWTITDG [ROX-2]
detection of IL-1β in sandwich assay [6]: enabled us to also detect IL-1β in nanomolar concentrations | unspecific binding of detection peptide to capture peptide ([7]; ROX-labeled 2 / capture 3 (IL-1β pair)): could not be prevented without affecting at the same time the binding of IL-1β

ROX-TMTDTDTYPGFTDTLTHAG [ROX-7]
fluorescence from beads with IL-6 added [8]: remained strongly fluorescent | unspecific interaction between capture and detection peptide at surface of beads ([7]; capture 6 / ROX-labeled 7 (IL-6 pair), no urea): some unspecific interaction

TWTETYTWTEPGDTQTLTITNTG [β-body 3]
Kd [9]: 610 ± 50 nM

ETDTYTETYPGRTITWTITDG [β-body 2]
binding of ROX-labeled IL-1β to β-body beads [10]: binding was observed | binding of ROX-labeled IL-1α to β-body beads (specificity) [11]: no interaction

{ROX}-TRTLTYTEPGITQTKTEAG (designed binder) [ROX-labeled β-body 5]
binding result [12]: binds
